Data on 22 molecules can be found in ChEMBL document CHEMBL1137432, “Characterization of the histamine H4 receptor binding site. Part 1. Synthesis and pharmacological evaluation of dibenzodiazepine derivatives” (J Med Chem, 2006).

Experiment [1] has as its target T1, Histamine H4 receptor (Homo sapiens, UniProt Q9H3N8). In words: Displacement of [3H]histamine from human histamine H4 receptor transfected in SK-N-MC cells.
In experiment [2] the target is T1, Histamine H4 receptor. Kind of experiment: Activity at human histamine H4 receptor transfected in SK-N-MC cells by cAMP assay. The class given is functional, cell-based. The procedure, abridged: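 Colorimetric cAMP read-out in SK-N-MC cells stably expressing the human H4 receptor together with a CRE-β-galactosidase reporter gene, used to measure functional activity.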

For experiment [3], the target named is T1, Histamine H4 receptor. In words: Agonist activity at human histamine H4 receptor transfected in SK-N-MC cells. It is filed as functional, cell-based.
The target in experiment [4] is T2, Histamine H1 receptor (Homo sapiens, UniProt P35367). In words: Displacement of [3H]mepyramine from human histamine H1 receptor.
T2 sequence (P35367 whole entry): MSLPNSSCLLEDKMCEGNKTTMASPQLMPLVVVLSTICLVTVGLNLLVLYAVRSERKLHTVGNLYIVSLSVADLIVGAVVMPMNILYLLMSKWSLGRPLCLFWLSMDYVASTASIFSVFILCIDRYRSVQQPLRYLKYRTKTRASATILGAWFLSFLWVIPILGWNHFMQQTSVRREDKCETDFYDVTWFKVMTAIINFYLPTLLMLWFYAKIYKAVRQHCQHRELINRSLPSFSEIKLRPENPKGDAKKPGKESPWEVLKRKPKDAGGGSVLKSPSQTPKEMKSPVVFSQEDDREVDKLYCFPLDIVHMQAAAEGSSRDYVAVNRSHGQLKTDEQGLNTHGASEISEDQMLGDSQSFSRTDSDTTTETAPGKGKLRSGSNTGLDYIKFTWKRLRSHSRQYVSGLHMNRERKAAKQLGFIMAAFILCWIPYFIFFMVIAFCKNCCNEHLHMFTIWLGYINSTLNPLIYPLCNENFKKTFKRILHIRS
The next experiment addresses Histamine H2 receptor (Homo sapiens, UniProt P25021). Kind of experiment: Displacement of [3H]APT from human histamine H2 receptor transfected in COS7 cells. It is filed as cell-based, COS-7. Background: Displacement assays read how much labelled ligand stays bound in the presence of the test substance.
A further experiment deals with Histamine H3 receptor (Homo sapiens, UniProt Q9Y5N1). Kind of experiment: Displacement of [3H]histamine from human histamine H3 receptor transfected in SK-N-MC cells. The class given is cell-based. The method, boiled down: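 Homogenates of SK-N-MC cells stably expressing the human H3 receptor were used. Affinity was determined by radioligand displacement.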
Chain of Histamine H3 receptor (Q9Y5N1 whole entry): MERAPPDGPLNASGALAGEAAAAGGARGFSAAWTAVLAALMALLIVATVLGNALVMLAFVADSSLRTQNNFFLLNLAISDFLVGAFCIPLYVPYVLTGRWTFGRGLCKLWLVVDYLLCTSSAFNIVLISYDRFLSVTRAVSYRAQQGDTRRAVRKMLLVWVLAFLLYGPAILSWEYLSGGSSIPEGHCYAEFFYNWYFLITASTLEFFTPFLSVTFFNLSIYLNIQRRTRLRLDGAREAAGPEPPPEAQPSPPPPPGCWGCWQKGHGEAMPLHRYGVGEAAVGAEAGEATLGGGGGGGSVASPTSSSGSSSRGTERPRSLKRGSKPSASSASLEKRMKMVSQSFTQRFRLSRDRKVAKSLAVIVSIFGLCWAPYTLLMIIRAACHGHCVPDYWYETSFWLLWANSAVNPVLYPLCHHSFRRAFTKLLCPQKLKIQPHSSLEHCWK
The target in experiment [5] is T2, Histamine H1 receptor. In words: Activity at human histamine H1 receptor transfected in COS7 cells by NF-kappaB luciferase reporter assay. It is filed as functional, cell-based, COS-7.
In experiment [6] the target is T1, Histamine H4 receptor. The note with it: SK-N-MC, 100 nM.
The target in experiment [7] is T1, Histamine H4 receptor. The note with it: SK-N-MC, 10 nM.
Experiment [8] addresses T1, Histamine H4 receptor. The note with it: SK-N-MC, 30 nM.
The target of experiment [9] is T1, Histamine H4 receptor. To be noted: SK-N-MC, 300 nM.
For experiment [10], the target named is T1, Histamine H4 receptor. To be noted: SK-N-MC, 1 uM.

T1 sequence (Q9H3N8 whole entry): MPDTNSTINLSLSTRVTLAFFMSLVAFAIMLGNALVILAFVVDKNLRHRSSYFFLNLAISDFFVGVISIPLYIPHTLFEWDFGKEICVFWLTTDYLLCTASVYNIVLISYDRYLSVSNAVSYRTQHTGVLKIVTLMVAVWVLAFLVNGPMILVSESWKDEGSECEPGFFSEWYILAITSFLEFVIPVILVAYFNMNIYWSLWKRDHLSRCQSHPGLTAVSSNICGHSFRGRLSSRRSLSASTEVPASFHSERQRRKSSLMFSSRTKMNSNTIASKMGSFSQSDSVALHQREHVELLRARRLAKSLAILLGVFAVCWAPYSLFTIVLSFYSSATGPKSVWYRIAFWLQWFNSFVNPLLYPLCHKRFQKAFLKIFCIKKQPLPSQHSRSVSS
Chain of Histamine H2 receptor (P25021 whole entry): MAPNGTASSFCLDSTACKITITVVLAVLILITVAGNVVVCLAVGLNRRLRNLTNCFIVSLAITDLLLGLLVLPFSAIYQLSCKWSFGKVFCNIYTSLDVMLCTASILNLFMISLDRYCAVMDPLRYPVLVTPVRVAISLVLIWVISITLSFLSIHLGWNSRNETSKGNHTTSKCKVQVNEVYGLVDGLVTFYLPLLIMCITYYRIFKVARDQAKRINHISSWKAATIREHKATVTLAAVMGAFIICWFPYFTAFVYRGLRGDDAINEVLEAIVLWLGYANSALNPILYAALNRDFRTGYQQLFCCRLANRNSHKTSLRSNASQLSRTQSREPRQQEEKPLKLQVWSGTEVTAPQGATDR

`CN1CCN(C2=Nc3cc(Cl)ccc3Oc3c(F)cccc32)CC1`: the Ki (commonly the dissociation constant of the complex between target and ligand, obtained from inhibition or displacement) at Histamine H4 receptor [1] was 27.5 nM. The response at Histamine H4 receptor [2] was half-maximal at 14.8 nM (EC50). The molecule further displayed an Activity at Histamine H4 receptor [3] of 1.

Regarding `OCCN1CCN(C2=Nc3cc(Cl)ccc3Nc3ccccc32)CC1`, the Ki at Histamine H4 receptor [1] was 4680 nM.

In the case of `Cc1ccc2c(c1)Oc1ccccc1C(N1CCN(C)CC1)=N2`, the Ki on Histamine H4 receptor [1] was 79.4 nM. Further, the EC50 (in general, the midpoint of the concentration-response curve) on Histamine H4 receptor [2] is 105 nM. Further, the Activity at Histamine H4 receptor [3] was found to be 1.

Molecule `CN1CCN(C2=Nc3ccc(Cl)cc3Oc3c(F)cccc32)CC1` showed an inhibition constant Ki on Histamine H4 receptor [1] of 30.9 nM. At Histamine H4 receptor [2], this molecule showed an EC50 of 20.4 nM. For the same molecule, on Histamine H4 receptor [3], the Activity came to 1.

In turn, `CN1CCN(C2=Nc3cc(Cl)ccc3N(C)c3ccccc32)CC1` showed an inhibition constant (Ki) on Histamine H4 receptor [1] of 1410 nM.

On Histamine H4 receptor [1], `CN1CCN(C2=Nc3cc(Cl)ccc3Sc3ccccc32)CC1` [ISOCLOTHIAPINE] had an inhibition constant Ki of 2040 nM.

`CN1CCN(C2=Nc3ccccc3Oc3ccc(Cl)cc32)CC1` [LOXAPINE] showed a Ki on Histamine H4 receptor [1] of 4570 nM. This molecule also had an EC50 on Histamine H4 receptor [2] of 219 nM. This molecule also registered an Activity at Histamine H4 receptor [3] of 0.5.

With `CN1CCN(C2=Cc3ccccc3Oc3ccc(Cl)cc32)CC1`, the inhibition constant Ki at Histamine H4 receptor [1] was greater than 10000 nM.

Consider `CN1CCN(C2=Nc3ccc(Cl)cc3Oc3ccccc32)CC1`, for which the inhibition constant Ki on Histamine H1 receptor [4] is 7.76 nM; at Histamine H2 receptor, 8710 nM; at Histamine H3 receptor it was 9120 nM. At Histamine H4 receptor [3], this molecule registered an Activity of 1. On Histamine H1 receptor [5], this molecule gave an EC50 of 6.76 nM. For the same molecule, the Bmax is 934 fmol/mg on Histamine H4 receptor [6], 951 fmol/mg at Histamine H4 receptor [7] and 934 fmol/mg at Histamine H4 receptor [8].

Molecule `CN1CCN(C2=Nc3ccc(Cl)cc3Oc3c(Cl)cccc32)CC1` gave a Ki on Histamine H4 receptor [1] of 45.7 nM. Further, the midpoint of the response at Histamine H4 receptor [2], the EC50, lay at 14.8 nM. Further, the Activity at Histamine H4 receptor [3] stood at 1.

The molecule `CN1CCN(C2=Nc3cc(Cl)ccc3Oc3cc(Cl)ccc32)CC1` gave a Ki on Histamine H4 receptor [1] of 309 nM. At Histamine H4 receptor [2], this molecule showed an EC50 of 102 nM. On Histamine H4 receptor [3], this molecule came in with an Activity of 1.

In turn, `CN1CCN(C2=Nc3ccccc3Oc3ccccc32)CC1` had a Ki at Histamine H4 receptor [1] of 132 nM. The EC50 on Histamine H4 receptor [2] is 302 nM. For the same molecule, at Histamine H4 receptor [3], the Activity was found to be 1.

Turning to `CN1CCN(C2=Nc3cc(Cl)ccc3Oc3ccccc32)CC1` [ISOLOXAPINE], the Ki on Histamine H4 receptor [1] is 42.7 nM. On Histamine H4 receptor [2], this molecule gave an EC50 of 28.2 nM. The Activity at Histamine H4 receptor [3] worked out at 1.

On Histamine H4 receptor [1], `CN1CCN(C2=Nc3ccc(Cl)cc3Oc3cc(F)ccc32)CC1` showed a Ki of 38.9 nM. At Histamine H4 receptor [2], the EC50 was 38.9 nM. The molecule further displayed an Activity on Histamine H4 receptor [3] of 1.

For `CCN1CCN(C2=Nc3cc(Cl)ccc3Oc3ccccc32)CC1`, the affinity on Histamine H4 receptor [1], expressed as Ki, was 288 nM.

As for `CN1CCN(C2=Nc3cc(Cl)ccc3Oc3ccc(F)cc32)CC1`, the Ki at Histamine H4 receptor [1] was 191 nM. On Histamine H4 receptor [2], the EC50 is 81.3 nM. The molecule also displayed an Activity at Histamine H4 receptor [3] of 1.

Regarding `CN1CCN(C2=Nc3cc(Cl)ccc3Nc3ccccc32)CC1`, the Bmax at Histamine H4 receptor [6] amounted to 996 fmol/mg; on Histamine H4 receptor [9], 899 fmol/mg; at Histamine H4 receptor [10], 987 fmol/mg.

With `Clc1ccc2c(c1)N=C(N1CCNCC1)c1ccccc1O2`, the Ki on Histamine H4 receptor [1] is 324 nM.

As to `CN1CCN(C2=Nc3ccccc3Cc3ccccc32)CC1` [PERLAPINE], at Histamine H4 receptor [1], the Ki is 4790 nM.

For the molecule `Clc1ccc2c(c1)N=C(N1CCOCC1)c1ccccc1N2`, the inhibition constant Ki at Histamine H4 receptor [1] is greater than 10000 nM.

As to `Clc1ccc2c(c1)N=C(N1CCCCC1)c1ccccc1N2`, the Ki at Histamine H4 receptor [1] is greater than 10000 nM.

With `CC(C)N1CCN(C2=Nc3cc(Cl)ccc3Oc3ccccc32)CC1`, on Histamine H4 receptor [1], the affinity corresponds to a Ki of 1070 nM.
